In ChEMBL document CHEMBL4706680, “Small-Molecule HSP27 Inhibitor Abolishes Androgen Receptors in Glioblastoma” (J Med Chem, 2021):
Calls of active or inactive are those of the source. No cut-off for these calls is given here.

Key:
[1] = tested on: U-87MG ATCC; assay: Downregulation of NKX3.1 mRNA expression in human U87 cells at 25 nM incubated for 12 hrs by qRT-PCR analysis; format: functional, cell-based
In short: (§1)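 T98G and U87 cells, 2 × 10^5 per well, adhered overnight and were treated at 25 nM for 12 h. RNA was extracted with RiboZol and DNase I-treated. AR, PSA and NKX3.1 were measured by real-time PCR, normalized to 18S by 2−ΔΔCt, three replicates per cDNA.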

[2] = target: Heat shock protein beta-1 (Homo sapiens) (UniProt P04792); assay: Inhibition of HSP27 in human U87 cells assessed as induction of AR degradation at 25 to 100 nM by Western blot analysis; format: cell-based; details: dose 25-100 nM
In short: (§2)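 Cells were treated in six-well plates (with or without MG132 where stated), then lysed in RIPA with protease inhibitors. 50 μg protein was run on 10% SDS-PAGE and transferred to PVDF. Membranes were blocked in 5% milk/TBS-T, probed with AR or AR-V7 antibodies overnight at 4 °C, and detected by chemiluminescence. Densitometry was used; n = 3.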

[3] = Toxicity in CD1 mouse assessed as acute pain at 80 mg/kg/day, ip administered thrice weekly and measured at day 10; format: organism-based; details: in vivo, 72 h, time 3 day
In short: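 Male CD-1 mice, four per group, given 80 mg/kg in PBS IP three times weekly; vehicle DMSO. Mice were euthanized when toxicity signs appeared, otherwise at day 10. Body weight was recorded at first and last dosing days. Non-fasted cardiac blood was taken after euthanasia for an automated hematology analyzer.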

[4] = target: Heat shock protein beta-1 (Homo sapiens) (UniProt P04792); assay: Inhibition of HSP27 in human T98G cells assessed as reduction in AR expression level at 100 nM incubated for 12 hrs by immunofluorescence analysis; format: cell-based
In short: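 T98G cells on coverslips, 24 h after seeding, were treated 12 h with 100 nM, DHT 10 nM, or both. Cells were fixed in 4% paraformaldehyde, permeabilized with 0.1% Triton X-100 and blocked with 1% BSA. They were stained 1 h each with AR and HSP27 primary and fluorescent secondary antibodies, with DAPI for nuclei.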

[5] = target: T1, Androgen receptor (Homo sapiens) (UniProt P10275); assay: Inhibition of AR transcriptional activity in human T98G cells assessed as reduction in AR mRNA expression at 25 nM incubated for 12 hrs by qRT-PCR analysis; format: cell-based; in short: as §1
T1 sequence (whole entry): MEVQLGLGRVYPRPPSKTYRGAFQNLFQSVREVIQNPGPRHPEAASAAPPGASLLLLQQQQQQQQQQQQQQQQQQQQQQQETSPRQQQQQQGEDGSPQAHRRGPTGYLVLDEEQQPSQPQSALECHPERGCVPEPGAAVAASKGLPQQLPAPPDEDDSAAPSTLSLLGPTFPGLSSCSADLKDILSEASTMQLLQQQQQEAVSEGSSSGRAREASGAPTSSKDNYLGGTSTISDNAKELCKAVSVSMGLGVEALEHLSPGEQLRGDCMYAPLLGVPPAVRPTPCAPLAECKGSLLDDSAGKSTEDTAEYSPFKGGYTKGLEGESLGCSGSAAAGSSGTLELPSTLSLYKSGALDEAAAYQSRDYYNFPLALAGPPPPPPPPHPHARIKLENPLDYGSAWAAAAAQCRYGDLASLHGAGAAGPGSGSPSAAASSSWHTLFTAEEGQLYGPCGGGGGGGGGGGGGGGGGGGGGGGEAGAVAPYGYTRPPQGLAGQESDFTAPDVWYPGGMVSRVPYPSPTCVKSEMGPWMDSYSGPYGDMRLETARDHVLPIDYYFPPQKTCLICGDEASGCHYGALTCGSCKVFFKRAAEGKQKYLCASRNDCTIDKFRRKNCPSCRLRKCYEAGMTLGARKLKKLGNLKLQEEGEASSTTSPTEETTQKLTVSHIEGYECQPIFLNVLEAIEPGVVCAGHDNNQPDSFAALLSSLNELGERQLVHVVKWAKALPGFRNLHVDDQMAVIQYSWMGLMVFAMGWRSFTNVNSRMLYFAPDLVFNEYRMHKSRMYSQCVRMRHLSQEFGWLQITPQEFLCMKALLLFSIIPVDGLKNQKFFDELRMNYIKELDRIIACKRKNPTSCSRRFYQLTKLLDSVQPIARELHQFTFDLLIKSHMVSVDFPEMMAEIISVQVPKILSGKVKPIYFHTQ

[6] = target: Heat shock protein beta-1 (Homo sapiens) (UniProt P04792); assay: Inhibition of HSP27 in human U87 cells assessed as reduction in AR expression level at 50 to 100 nM by Western blot analysis; format: cell-based; details: dose 50-100 nM; in short: as §2
[7] = tested on: U-87 MG; assay: Antitumor activity against human U87 cells xenografted in nude mouse assessed as reduction in tumor weight at 20 mg/kg, ip administered thrice weekly for 14 days by vernier caliper method; format: functional, organism-based; details: U-87MG ATCC, time 14.0 day
In short: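 Male NCRNU nude mice, 5–6 weeks, 5 × 10^6 U87 cells in PBS injected subcutaneously into left and right flank (n = 4 mice, 8 tumors per group). Dosing began near 50 mm3: 20 mg/kg in PBS IP or oral, three times weekly for 14 days, vehicle DMSO. Calipers three times weekly, V = 2/3·d1·d2²; tumors weighed after CO2 euthanasia.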

[8] = tested on: T98G; assay: Downregulation of NKX3.1 mRNA expression in human T98G cells at 25 nM incubated for 12 hrs by qRT-PCR analysis; format: functional, cell-based; in short: as §1
[9] = Toxicity in NCR nude mouse xenografted with human U87 cells assessed as change in body weight at 20 mg/kg, po administered thrice weekly for 14 days; format: organism-based; details: in vivo, 336 h, time 14 day
In short: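 Male NCRNU nude mice, 5–6 weeks old, were given 5 × 10^6 U87 cells in 100 μL sterile PBS, injected subcutaneously into the left and right flanks. Dosing was 20 mg/kg in PBS, three times weekly for 14 days, with a DMSO vehicle group. Body weight was recorded three times weekly. Results are mean ± SD, n = 4 mice per group.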

[10] = target: Heat shock protein beta-1 (Homo sapiens) (UniProt P04792); assay: Inhibition of HSP27 in human T98G cells assessed as induction of AR degradation at 25 to 100 nM by Western blot analysis; format: cell-based; details: dose 25-100 nM; in short: as §2
[11] = tested on: T98G; assay: Downregulation of PSA mRNA expression in human T98G cells at 25 nM incubated for 12 hrs by qRT-PCR analysis; format: functional, cell-based; in short: as §1
[12] = target: T1, Androgen receptor (Homo sapiens); assay: Inhibition of AR transcriptional activity in human U87 cells assessed as reduction in AR mRNA expression at 25 nM incubated for 12 hrs by qRT-PCR analysis; format: cell-based; in short: as §1
[13] = tested on: A 172; assay: Antiproliferative activity against human A 172 cells assessed as reduction in cell viability incubated for 48 hrs by MTT assay; format: functional, cell-based; details: A 172, 48 h
In short: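 MTT assay; 3000 cells/well in RPMI 1640 or DMEM with 10% FBS, seeded 24 h, then exposed 48 h to a range of concentrations in DMSO (final ≤0.1%); vehicle controls. MTT 1 mg/mL for 2 h at 37 °C, dye dissolved in DMSO, absorbance 570 nm; eight replicates; IC50 by nonlinear regression.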

[14] = tested on: U-87MG ATCC; assay: Downregulation of PSA mRNA expression in human U87 cells at 25 nM incubated for 12 hrs by qRT-PCR analysis; format: functional, cell-based; in short: as §1
[15] = target: Heat shock protein beta-1 (Homo sapiens) (UniProt P04792); assay: Inhibition of HSP27 in human T98G cells assessed as reduction in AR-V7 expression by Western blot analysis; format: cell-based; details: dose 25-100 nM; in short: as §2

Chain of Heat shock protein beta-1 (Homo sapiens) (P04792 whole entry): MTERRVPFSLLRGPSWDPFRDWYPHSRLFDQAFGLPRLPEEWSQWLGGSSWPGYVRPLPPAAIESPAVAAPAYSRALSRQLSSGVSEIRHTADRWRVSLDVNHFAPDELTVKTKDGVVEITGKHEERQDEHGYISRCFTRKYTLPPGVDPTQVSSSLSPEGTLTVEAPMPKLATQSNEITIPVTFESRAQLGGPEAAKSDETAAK

COc1ccc(C(=O)Nc2ccc(NS(C)(=O)=O)c(OCc3cc(OC)ccc3OC)c2)cc1
inhibition [1]: Active | inhibition [2]: Active | Activity [3]: Non-Toxic | inhibition [4]: Active | inhibition [5]: Active | inhibition [6]: Active | Activity [7]: Active | inhibition [8]: Active | Activity [9]: Non-Toxic | inhibition [10]: Active | inhibition [11]: Active | inhibition [12]: Active | IC50 [13]: 6.24 nM | inhibition [14]: Active | inhibition [15]: Dose-dependent effect
